Reference: ChEMBL document CHEMBL2040719, “Fragment-based design of symmetrical bis-benzimidazoles as selective inhibitors of the trimethoprim-resistant, type II R67 dihydrofolate reductase” (J Med Chem, 2012)
Calls of active or inactive are those of the source. No cut-off for these calls is given here.

What was measured:
[1] = Inhibition of recombinant type N-terminal His6-tagged 2 R67 DHFR expressed in Escherichia coli BL21 using DHF as substrate by spectrophotometry
Summary of the method: (§1)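 His-tagged R67 DHFR purified from E. coli by Ni affinity with an imidazole gradient. Activity followed as NADPH plus DHF depletion at 340 nm (Δε 12800 M⁻¹cm⁻¹) in 400 mM HEPES pH 7.0 with 10% final DMSO. Reactions started with 250 nM enzyme; initial rates (<10% conversion). Ki via Cheng–Prusoff with KM(NADPH) 1.6 μM, assuming competitive inhibition.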

[2] = target: T1, Dihydrofolate reductase (Homo sapiens) (UniProt P00374); assay: Inhibition of human chromosomal DHFR expressed in Escherichia coli BL21 using DHF as substrate assessed as remaining activity at 400 uM by spectrophotometry relative to control
T1 sequence (whole entry): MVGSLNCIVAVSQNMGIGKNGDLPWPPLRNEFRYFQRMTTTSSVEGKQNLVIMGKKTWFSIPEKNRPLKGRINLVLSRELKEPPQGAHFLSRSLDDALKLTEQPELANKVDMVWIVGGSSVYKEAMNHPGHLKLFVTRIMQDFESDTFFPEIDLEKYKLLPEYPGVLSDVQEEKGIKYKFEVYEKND

[3] = Competitive inhibition of recombinant R67 DHFR expressed in Escherichia coli BL21 using DHF as substrate by Dixon plot analysis in the presence of 5 to 80 uM NADPH
Summary of the method: (§2)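 Dixon method in 50 mM potassium phosphate pH 7.0, 10% DMSO. NADPH series: DHF fixed at 50 μM, NADPH at 5 or 80 μM, inhibitor over a range spanning Ki. DHF series: NADPH fixed at 50 μM. Reciprocal rates plotted against inhibitor concentration; Ki taken from the slope intersection; triplicates, mean ± SD.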

[4] = Competitive inhibition of recombinant R67 DHFR expressed in Escherichia coli BL21 using 25 to 164 uM DHF as substrate by Dixon plot analysis in the presence of 50 uM of NADPH; summary of the method: as §2
[5] = tested on: Escherichia coli; assay: Antibacterial activity against Escherichia coli […] expressing […] up to 1 mM in presence of 50 ug/mL Trimethoprim; format: functional, organism-based
Summary of the method: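 E. coli XL1-Blue expressing R67 DHFR grown in M9 minimal medium with 50 μg/mL TMP to block chromosomal DHFR; growth inhibition tested up to 1 mM (maximal concentration).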

[6] = Cytotoxicity against mouse 3T6 cells assessed as cell death at 200 uM after 72 hrs by MTT assay; format: cell-based
Summary of the method: (§3)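 Mouse 3T6 embryonic fibroblasts in DMEM + 10% heat-inactivated FBS, 37 °C, 5% CO2, seeded at 5×10³ cells/well. Eight dilutions 0.05–200 μM from DMSO, medium with compound renewed at 24 h, 48 h further incubation. MTT 3 h, read at 540 nm with 690 nm reference. Triplicates; % inhibition versus blank-corrected solvent controls; IC50 from the plot.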

[7] = target: T1, Dihydrofolate reductase (Homo sapiens); assay: Inhibition of human chromosomal DHFR expressed in Escherichia coli BL21 using DHF as substrate assessed as remaining activity at 5 mM by spectrophotometry relative to control
Summary of the method: (§4)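 Human chromosomal DHFR overexpressed in E. coli BL21(DE3). Spectrophotometric assay at 340 nm following NADPH/DHF depletion in 50 mM potassium phosphate pH 8.0, 10% final DMSO, initial rates. Each compound was tested at its highest concentration allowed by solubility and absorbance; activity reported relative to the uninhibited control.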

[8] = target: T1, Dihydrofolate reductase (Homo sapiens); assay: Inhibition of human chromosomal DHFR expressed in Escherichia coli BL21 using DHF as substrate assessed as remaining activity at 30 mM by spectrophotometry relative to control; summary of the method: as §4
[9] = Cytotoxicity against mouse 3T6 cells after 72 hrs by MTT assay; format: cell-based; summary of the method: as §3
[10] = target: T1, Dihydrofolate reductase (Homo sapiens); assay: Inhibition of human chromosomal DHFR expressed in Escherichia coli BL21 using DHF as substrate assessed as remaining activity at 300 uM by spectrophotometry relative to control
[11] = Inhibition of Escherichia coli R67 DHFR; summary of the method: as §1
[12] = target: T1, Dihydrofolate reductase (Homo sapiens); assay: Inhibition of human chromosomal DHFR expressed in Escherichia coli BL21 using DHF as substrate assessed as remaining activity at 1 mM by spectrophotometry relative to control; summary of the method: as §4
[13] = target: T1, Dihydrofolate reductase (Homo sapiens); assay: Inhibition of human chromosomal DHFR expressed in Escherichia coli BL21 using DHF as substrate assessed as remaining activity at 10 mM by spectrophotometry relative to control; summary of the method: as §4
[14] = target: T1, Dihydrofolate reductase (Homo sapiens); assay: Inhibition of human chromosomal DHFR expressed in Escherichia coli BL21 using DHF as substrate assessed as remaining activity at 2.5 mM by spectrophotometry relative to control; summary of the method: as §4

inhibition [1]	IC50 [1]	SMILES	Ki [1]	other results
	0.064 mM	O=C(O)c1ccc2[nH]c(-c3ccc(OCCCCCOc4ccc(-c5nc6cc(C(=O)O)ccc6[nH]5)cc4)cc3)nc2c1	2 µM	Activity [2]: 95%; Ki [3]: 4.2 µM; Ki [4]: 9.7 µM; Activity [5]: inactive; Activity [6]: 40%
	1.8 mM	COc1cc2c(OC)cccc2cc1C(=O)O	55 µM	Activity [7]: 14%
inactive		COc1ccc2cc(C(=O)O)ccc2c1		
	8.4 mM	O=C(O)c1ccc2[nH]nnc2c1	260 µM	Activity [8]: 69%
	≥ 0.3 mM	c1ccc2[nH]c(-c3ccc(OCCCCCOc4ccc(-c5nc6ccccc6[nH]5)cc4)cc3)nc2c1		IC50 [9]: 0.98 µM; Activity [10]: 110%
		CO[C@@H]1[C@@H](OC(N)=O)[C@@H](O)[C@H](Oc2ccc3c(O)c(NC(=O)c4ccc(O)c(CC=C(C)C)c4)c(=O)oc3c2C)OC1(C)C [NOVOBIOCIN]		Ki [11]: 70 µM
	2 mM	O=C(O)c1cc2nccnc2s1	61 µM	Activity [7]: 37%
	0.13 mM	O=C(O)c1ccc2[nH]c(-c3ccc(OCC(O)COc4ccc(-c5nc6cc(C(=O)O)ccc6[nH]5)cc4)cc3)nc2c1	4 µM	Activity [12]: 95%; Activity [5]: inactive; Activity [6]: 40%
	2.6 mM	O=C(O)c1ccc2[nH]cnc2c1	80 µM	Activity [13]: 75%
	1.7 mM	Nc1ccc2cc(C(=O)O)ccc2c1	51 µM	Activity [14]: 14%
	6.1 mM	O=C(O)c1ccc2cc(O)ccc2c1	190 µM	Activity [13]: 13%
	≥ 1 mM	O=C(O)c1ccc(OCCCCCOc2ccc(C(=O)O)cc2)cc1		IC50 [9]: 34 µM; Activity [12]: 100%
inactive		Cc1nc2cc(C(=O)O)ccc2[nH]1		
inactive		CC(C)n1nnc2cc(C(=O)O)ccc21		
inactive		Nc1cc2ccccc2cc1C(=O)O		
		Nc1c(/N=N/c2ccc(-c3ccc(/N=N/c4cc(S(=O)(=O)O)c5ccccc5c4N)cc3)cc2)cc(S(=O)(=O)O)c2ccccc12 [CONGO RED]		Ki [11]: 2 µM
	17 mM	Oc1nncc2ccccc12 [PHTHALAZINONE]	530 µM	Activity [8]: 97%

SMILES	inhibition [1]	IC50 [1]	Ki [1]	other results
O=C(O)c1ccc2c(c1)OCO2	inactive			
c1ccc2[nH]cnc2c1	inactive			
